According to ChEMBL document CHEMBL2440054, “Largazole Arrests Cell Cycle at G1 Phase and Triggers Proteasomal Degradation of E2F1 in Lung Cancer Cells” (ACS Med Chem Lett, 2013):
Active and inactive are the calls of the source.

How the values were obtained:
[1] = molecular target: Transcription factor E2F1 (Homo sapiens) (UniProt Q01094); experiment: Induction of E2F1 degradation in human 95-D cells at 0.1 uM after 12 to 24 hrs by Western blotting analysis; format: cell-based
How it was run: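 Each cell line (16-HBE, 95D, L78, H1975, H460) treated with 0.1 μM largazole for indicated times. Lysates Western blotted for E2F1.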

[2] = tested on: A549; experiment: Upregulation of p21 mRNA expression in human A549 cells at 0.1 uM after 12 hrs by RT-PCR analysis; format: functional, cell-based
How it was run: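 A549 cells at 0.1 μM over a time course. RNA extracted, and p21 mRNA assessed by RT-PCR with specific primers.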

[3] = molecular target: Histone deacetylase 1 (Homo sapiens) (UniProt Q13547); conditions: A549, 0.1 uM
Histone deacetylase 1 (Homo sapiens), sequence (Q13547 whole entry): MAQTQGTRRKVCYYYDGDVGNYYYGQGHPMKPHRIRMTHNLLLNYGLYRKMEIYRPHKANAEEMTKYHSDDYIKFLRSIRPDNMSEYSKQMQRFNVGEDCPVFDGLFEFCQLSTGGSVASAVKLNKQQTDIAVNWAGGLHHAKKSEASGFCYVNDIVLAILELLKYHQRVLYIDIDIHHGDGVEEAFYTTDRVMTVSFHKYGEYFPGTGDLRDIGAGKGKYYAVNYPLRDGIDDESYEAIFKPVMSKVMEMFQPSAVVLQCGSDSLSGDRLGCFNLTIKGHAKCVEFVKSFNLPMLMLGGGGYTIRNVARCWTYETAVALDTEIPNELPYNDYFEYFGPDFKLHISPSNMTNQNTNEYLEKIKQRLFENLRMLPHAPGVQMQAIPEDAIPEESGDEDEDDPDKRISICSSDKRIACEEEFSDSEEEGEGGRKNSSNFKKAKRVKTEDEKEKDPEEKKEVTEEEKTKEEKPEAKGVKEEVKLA

Transcription factor E2F1 (Homo sapiens), sequence (Q01094 whole entry): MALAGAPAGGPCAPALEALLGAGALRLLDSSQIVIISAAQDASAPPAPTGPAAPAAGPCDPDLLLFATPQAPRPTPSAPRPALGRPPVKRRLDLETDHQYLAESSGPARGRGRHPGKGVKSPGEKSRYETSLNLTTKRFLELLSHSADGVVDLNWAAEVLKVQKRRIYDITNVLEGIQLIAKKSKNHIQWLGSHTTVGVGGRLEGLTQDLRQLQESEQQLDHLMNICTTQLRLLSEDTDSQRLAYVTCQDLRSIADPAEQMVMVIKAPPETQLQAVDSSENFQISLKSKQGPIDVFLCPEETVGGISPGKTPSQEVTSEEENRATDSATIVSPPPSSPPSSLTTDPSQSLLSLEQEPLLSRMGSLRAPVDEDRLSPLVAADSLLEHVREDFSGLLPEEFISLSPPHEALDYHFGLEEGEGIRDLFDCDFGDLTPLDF

CCCCCCCC(=O)SCC/C=C/[C@@H]1CC(=O)NCc2nc(cs2)C2=N[C@@](C)(CS2)C(=O)N[C@@H](C(C)C)C(=O)O1 [LARGAZOLE]
active: Activity [1] | Activity [2] | inhibition [3]
